Molecules are shown by their SMILES.

In assay [1] the test system is Escherichia coli. As to the kind of experiment: Inhibition of Escherichia coli MetAP at 25 uM after 20 mins by HPLC analysis. The essentials: (§1)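 Endpoint assay. Enzyme (50 nM) was preincubated with 25 μM compound for 20 min at 37 °C in 50 mM Tris pH 7.5, 100 mM NaCl, 100 μM CoCl2, 0.075% BSA. MGMM substrate (400 μM) was then added for 15 min (human MetAP-1) or 20 min (E. coli MetAP). Reactions were stopped with TFA. GMM product was quantified by RP-HPLC, UV 214 nm. Triplicate.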

For assay [2], the target named is Methionine aminopeptidase 1 (Homo sapiens) (UniProt P53582). As to the kind of experiment: Inhibition of human MetAP at 25 uM after 20 mins by HPLC analysis. The essentials:
as §1

Assay [3] deals with Escherichia coli. As to the kind of experiment: Inhibition of wild-type Escherichia coli MurA compound preincubated for 10 mins before substrate addition at 25 uM measured after 15 mins by LC-MS method.
Assay [4] has as its system Escherichia coli. As to the kind of experiment: Inhibition of wild-type Escherichia coli MurB compound preincubated for 10 mins before substrate addition at 25 uM measured after 15 mins by LC-MS method. The method, boiled down: (§2)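 E. coli wild-type enzyme (4 nM) was preincubated with 25 μM compound for 10 min at 37 °C. Enzymatically generated nucleotide-sugar substrate (~200 μM) plus ATP (~200 μM), or NADPH 200 μM for MurB, was added for 10 min. Reactions were started with amino-acid cosubstrate (MurC–F) or EP-UNAG (MurB), run 15 min at 37 °C, and quenched with formic acid. Product was measured by negative-ESI LC-MS EIC peak area. MgCl2: MurC 10, MurD/E 2, MurF 5 mM; MurB had 5 mM KCl. All in 50 mM NH4HCO3, 0.07% BSA, 1% DMSO; triplicate.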

The test system of assay [5] is Escherichia coli. Put plainly: Inhibition of wild-type Escherichia coli MurC compound preincubated for 10 mins before substrate addition at 25 uM measured after 15 mins by LC-MS method. The method, boiled down: as §2
For assay [6], the system named is Escherichia coli. Put plainly: Inhibition of wild-type Escherichia coli MurD compound preincubated for 10 mins before substrate addition at 25 uM measured after 15 mins by LC-MS method. The essentials:
as §2

For assay [7], the system named is Escherichia coli. Put plainly: Inhibition of wild-type Escherichia coli MurE compound preincubated for 10 mins before substrate addition at 25 uM measured after 15 mins by LC-MS method. The essentials:
as §2

In assay [8] the test system is Escherichia coli. As to the kind of experiment: Inhibition of wild-type Escherichia coli MurF compound preincubated for 10 mins before substrate addition at 25 uM measured after 15 mins by LC-MS method. The method, boiled down: as §2
Assay [9] can be described thus: GSH reactivity of the compound assessed as adducts formation by RP-HPLC analysis. The method, boiled down: (§3)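 Fresh aqueous glutathione (10 mM solution) was added to 50 mM Tris-maleate buffer, pH 7.5. The reaction was started with compound from 10 mM DMSO stock (final 250 μM). Mixtures were followed by reversed-phase HPLC on an ODS column with a gradient to 100% B; rate constants are given in l·mol⁻¹·s⁻¹.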

Assay [10] can be described thus: GSH reactivity of the compound assessed as half life by RP-HPLC analysis.
Assay [11] addresses Genome polyprotein (dengue virus type 2) (UniProt P12823). As to the kind of experiment: Inhibition of Dengue virus serotype 2 NS2B-NS3 protease at 50 uM.
For assay [12], the target named is Genome polyprotein (West Nile virus) (UniProt P06935). As to the kind of experiment: Inhibition of West Nile virus NS2B-NS3 protease at 50 uM.
Assay [13] concerns the target Prothrombin (Bos taurus) (UniProt P00735). As to the kind of experiment: Inhibition of Bovine thrombin using Boc-Val-Pro-Arg-AMC as substrate compound preincubated at 25 uM for 15 mins by fluorescence assay. The essentials:
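Bovine thrombin (final 10 nM) was preincubated 15 min with 25 μM compound in 50 mM Tris-HCl pH 7.5, 150 mM NaCl, 0.05% Tween 20. The reaction was started with Boc-Val-Pro-Arg-AMC (50 μM final). Fluorescence (ex 355/em 460 nm) was monitored continuously for 10 min; activity taken as slope (RFU/s). Triplicate.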

Assay [14] in a line: GSH reactivity of the compound assessed as adducts formation meaured over 3 hrs by RP-HPLC analysis. The method, boiled down: as §3
Assay [15] deals with HeLa. Put plainly: Cytotoxicity against human HeLa cells assessed as reduction in cell viability after 24 hrs by CellTiter-Blue assay. In kind it is cell-based. The essentials:
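HeLa cells seeded in triplicate at 5×10^3 cells/well and grown 24 h at 37 °C/5% CO2. Compounds at varying concentrations were added as a 2x stock in phenol-red-free DMEM with FBS, penicillin/streptomycin, sodium pyruvate and L-glutamine, then left 24 h. Medium was replaced with CellTiter-Blue medium for 3 h. A570/A610 was read after background subtraction, as % of untreated controls; EC50 derived.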
On the technique in general: The colour change of resazurin is a common sign of viable cells or microbes.

Genome polyprotein (West Nile virus), sequence (P06935 whole entry): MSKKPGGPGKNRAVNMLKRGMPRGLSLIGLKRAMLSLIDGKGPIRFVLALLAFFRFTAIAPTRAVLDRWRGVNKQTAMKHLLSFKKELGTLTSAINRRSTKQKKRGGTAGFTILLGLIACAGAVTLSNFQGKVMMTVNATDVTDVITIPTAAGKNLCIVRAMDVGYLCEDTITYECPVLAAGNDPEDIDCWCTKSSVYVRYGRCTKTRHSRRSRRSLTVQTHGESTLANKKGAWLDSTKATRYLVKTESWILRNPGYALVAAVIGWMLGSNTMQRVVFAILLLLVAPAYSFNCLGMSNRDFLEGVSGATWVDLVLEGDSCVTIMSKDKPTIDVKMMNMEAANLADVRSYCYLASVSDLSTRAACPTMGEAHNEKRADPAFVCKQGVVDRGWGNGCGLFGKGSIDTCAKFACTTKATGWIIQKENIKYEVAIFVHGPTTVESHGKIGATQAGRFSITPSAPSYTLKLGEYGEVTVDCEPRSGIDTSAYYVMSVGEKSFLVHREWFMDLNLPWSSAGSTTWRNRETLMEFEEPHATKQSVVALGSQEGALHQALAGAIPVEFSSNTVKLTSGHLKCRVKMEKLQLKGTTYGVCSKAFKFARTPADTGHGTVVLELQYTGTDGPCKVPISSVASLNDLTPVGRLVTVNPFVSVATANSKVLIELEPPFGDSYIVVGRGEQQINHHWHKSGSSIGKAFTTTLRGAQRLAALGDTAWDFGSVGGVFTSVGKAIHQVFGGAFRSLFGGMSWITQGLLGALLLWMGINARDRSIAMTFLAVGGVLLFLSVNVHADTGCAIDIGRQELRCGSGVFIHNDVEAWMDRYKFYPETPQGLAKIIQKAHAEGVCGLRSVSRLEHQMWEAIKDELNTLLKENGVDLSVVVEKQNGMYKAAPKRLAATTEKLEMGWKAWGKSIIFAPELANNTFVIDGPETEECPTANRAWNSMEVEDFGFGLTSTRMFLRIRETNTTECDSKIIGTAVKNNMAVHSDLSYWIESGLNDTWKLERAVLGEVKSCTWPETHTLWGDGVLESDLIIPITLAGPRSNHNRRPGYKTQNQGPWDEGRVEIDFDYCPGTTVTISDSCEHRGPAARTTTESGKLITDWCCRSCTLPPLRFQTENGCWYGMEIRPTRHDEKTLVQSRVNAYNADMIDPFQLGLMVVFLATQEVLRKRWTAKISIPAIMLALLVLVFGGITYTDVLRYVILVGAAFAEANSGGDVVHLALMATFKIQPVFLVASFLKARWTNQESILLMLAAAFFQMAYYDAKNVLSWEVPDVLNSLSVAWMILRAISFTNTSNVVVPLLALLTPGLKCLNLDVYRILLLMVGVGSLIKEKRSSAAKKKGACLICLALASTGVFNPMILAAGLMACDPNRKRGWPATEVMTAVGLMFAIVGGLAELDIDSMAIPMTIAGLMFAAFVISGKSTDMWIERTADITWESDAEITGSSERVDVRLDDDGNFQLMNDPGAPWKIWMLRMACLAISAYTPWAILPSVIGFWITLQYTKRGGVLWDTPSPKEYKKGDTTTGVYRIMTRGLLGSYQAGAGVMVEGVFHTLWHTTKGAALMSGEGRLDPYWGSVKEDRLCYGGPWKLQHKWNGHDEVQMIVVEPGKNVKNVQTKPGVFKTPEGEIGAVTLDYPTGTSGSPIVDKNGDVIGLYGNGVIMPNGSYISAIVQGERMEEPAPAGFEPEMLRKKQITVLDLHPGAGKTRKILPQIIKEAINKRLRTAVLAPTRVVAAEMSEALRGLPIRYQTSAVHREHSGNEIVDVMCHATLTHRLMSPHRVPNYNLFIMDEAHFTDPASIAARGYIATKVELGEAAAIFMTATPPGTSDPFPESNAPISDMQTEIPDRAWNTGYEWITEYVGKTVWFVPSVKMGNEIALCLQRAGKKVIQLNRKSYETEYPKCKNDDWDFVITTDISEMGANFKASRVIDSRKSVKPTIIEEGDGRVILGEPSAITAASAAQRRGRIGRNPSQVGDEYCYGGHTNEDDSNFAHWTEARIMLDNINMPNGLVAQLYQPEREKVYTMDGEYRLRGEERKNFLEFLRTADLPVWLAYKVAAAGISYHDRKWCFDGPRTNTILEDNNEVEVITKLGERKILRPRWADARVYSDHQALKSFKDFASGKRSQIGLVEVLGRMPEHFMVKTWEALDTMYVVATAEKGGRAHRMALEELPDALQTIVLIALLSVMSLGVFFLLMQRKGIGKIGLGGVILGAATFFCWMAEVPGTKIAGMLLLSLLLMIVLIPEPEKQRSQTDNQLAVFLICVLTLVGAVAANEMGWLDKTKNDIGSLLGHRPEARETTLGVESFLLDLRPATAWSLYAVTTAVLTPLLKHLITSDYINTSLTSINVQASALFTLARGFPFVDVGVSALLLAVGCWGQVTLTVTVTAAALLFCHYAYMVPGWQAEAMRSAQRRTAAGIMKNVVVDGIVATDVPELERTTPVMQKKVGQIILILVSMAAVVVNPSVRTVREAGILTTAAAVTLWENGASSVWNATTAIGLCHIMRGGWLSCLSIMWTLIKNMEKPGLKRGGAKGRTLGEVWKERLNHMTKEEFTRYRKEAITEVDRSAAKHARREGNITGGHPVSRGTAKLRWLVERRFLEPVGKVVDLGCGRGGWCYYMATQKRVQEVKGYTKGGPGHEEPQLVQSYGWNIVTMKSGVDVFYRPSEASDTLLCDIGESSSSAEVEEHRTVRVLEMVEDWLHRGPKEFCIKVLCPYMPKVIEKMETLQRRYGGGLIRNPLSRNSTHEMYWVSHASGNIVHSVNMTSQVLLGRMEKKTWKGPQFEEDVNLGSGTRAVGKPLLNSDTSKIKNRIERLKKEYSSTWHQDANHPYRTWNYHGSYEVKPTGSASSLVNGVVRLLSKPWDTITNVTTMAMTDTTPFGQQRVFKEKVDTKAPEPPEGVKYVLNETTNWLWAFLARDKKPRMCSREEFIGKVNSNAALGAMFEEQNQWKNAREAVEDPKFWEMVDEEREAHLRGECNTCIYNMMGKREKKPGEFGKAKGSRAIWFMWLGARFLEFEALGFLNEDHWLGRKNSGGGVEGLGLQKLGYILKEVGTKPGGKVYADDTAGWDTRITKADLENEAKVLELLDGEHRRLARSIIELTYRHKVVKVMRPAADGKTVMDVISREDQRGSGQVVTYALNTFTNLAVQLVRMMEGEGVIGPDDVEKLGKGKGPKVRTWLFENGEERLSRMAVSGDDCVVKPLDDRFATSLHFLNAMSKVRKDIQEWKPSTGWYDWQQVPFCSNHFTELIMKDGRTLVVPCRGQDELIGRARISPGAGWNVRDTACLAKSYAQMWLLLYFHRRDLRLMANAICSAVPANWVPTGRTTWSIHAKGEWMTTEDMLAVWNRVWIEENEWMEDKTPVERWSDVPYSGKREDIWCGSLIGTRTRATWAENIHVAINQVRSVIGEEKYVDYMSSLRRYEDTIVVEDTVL

Consider `O=C(Nc1ccc(F)cc1)C1CC(Br)=NO1` (stereo unspecified), for which the inhibition in assay [1], in assay [2], in assay [3], in assay [4], in assay [5] and in [6] was under 15% each time. The inhibition was 23% in [7]; 21% in assay [8]; under 15% in [11]; under 15% in assay [12]; under 15% in assay [13]. In addition, the Activity in [9] was under 0.1 L/mol/s. Also, the T1/2 in assay [10] is over 200 h.

For the compound `Cc1ccc(NC(=O)C2CC(Br)=NO2)cc1` (stereo unspecified), the inhibition in assay [1] was 19%; in [2], under 15%; in [3], under 15%; in assay [4], under 15%; in [5], under 15%; in assay [6], under 15%. Further, the inhibition in assay [7] is under 15%; in [8], under 15%; in assay [11], under 15%; in [12] it was 22%; in assay [13], under 15%. Besides, the Activity in [9] was under 0.1 L/mol/s. Further, the T1/2 in assay [10] was over 200 h.

On to `O=C(NCCc1ccccc1)C1CC(Br)=NO1` (stereo unspecified), for which the inhibition in [1] is under 15%; in assay [2], under 15%; in [3], under 15%; in assay [4], 16%; in assay [5] it was under 15%; in assay [6] it was 18%. For the same compound, the inhibition in assay [7] was 23%; in [8] it was under 15%; in assay [11], under 15%; in [12] it was under 15%; in assay [13], under 15%. In addition, the Activity in [9] is under 0.1 L/mol/s. Moreover, the T1/2 in assay [10] is over 200 h.

With `C=CC(=O)NCCc1ccccc1`, the inhibition in assay [1], in assay [2], in assay [3], in assay [4], in assay [5] and in [6] was under 15% each time. Also, the inhibition in [7], in assay [8], in assay [11], in assay [12] and in [13] was under 15% in each case. For the same compound, the Activity in assay [9] was under 0.1 L/mol/s; in [14] it was under 5%.

Regarding `COc1ccc(NC(=O)C2CC(Br)=NO2)cc1` (stereo unspecified), the inhibition in [1], in assay [2], in [3], in assay [4], in assay [5] and in assay [6] was under 15% each time. In addition, the inhibition in assay [7] is 18%; in [8] it was under 15%; in assay [11], under 15%; in [12] it was 21%; in [13], under 15%. Further, in assay [9], the Activity was under 0.1 L/mol/s. Further, the T1/2 in [10] was over 200 h.

For the compound `C=CC(=O)NC1CCCC1`, the inhibition in assay [1] was under 15%; in assay [2], 17%; in assay [3], under 15%; in [4] it was under 15%; in assay [5], under 15%; in assay [6], under 15%. Further, the inhibition in assay [7], in assay [8], in assay [11], in assay [12] and in assay [13] was under 15% each time. The Activity was under 0.1 L/mol/s in [9] and under 5% in [14].

Take `C=CC(=O)NCc1ccccc1`: the inhibition in [1], in [2], in [3], in [4], in [5] and in [6] was under 15% each time. Further, the inhibition in assay [7], in assay [8], in [11], in assay [12] and in assay [13] was under 15% in each case. Moreover, the Activity was under 0.1 L/mol/s in [9] and under 5% in assay [14].

With `CCCCNC(=O)C1CC(Br)=NO1` (stereo unspecified), the inhibition in assay [1], in assay [2], in assay [3], in assay [4], in assay [5] and in assay [6] was under 15% in each case. Also, the inhibition in assay [7] is 27%; in assay [8], under 15%; in [11], under 15%; in assay [12], under 15%; in assay [13] it was under 15%. Further, the Activity in assay [9] was under 0.1 L/mol/s. Further, the EC50 in assay [15] is over 100 µM. For the same compound, the T1/2 in [10] was over 200 h.

Regarding `O=C(NCc1ccccc1)C1CC(Br)=NO1` (stereo unspecified), the inhibition is under 15% in assay [1]; under 15% in assay [2]; under 15% in assay [3]; 18% in assay [4]; under 15% in assay [5]; 16% in assay [6]. The inhibition in assay [7] was under 15%; in assay [8] it was 15%; in [11], under 15%; in assay [12] it was under 15%; in [13], under 15%. Also, the Activity in assay [9] is under 0.1 L/mol/s. The T1/2 in [10] is over 200 h.

Take `C=CC(=O)NCCCC`: the inhibition in assay [1] is under 15%; in assay [2], 20%; in [3], under 15%; in assay [4], under 15%; in [5], under 15%; in assay [6], under 15%. Also, the inhibition in assay [7], in [8], in assay [11], in [12] and in [13] was under 15% in each case. In addition, the Activity in assay [9] was under 0.1 L/mol/s; in assay [14], under 5%. Further, the EC50 in [15] is over 100 µM.

In the case of `C=CC(=O)Nc1ccc(C)cc1`, the inhibition in assay [1], in assay [2], in [3], in assay [4], in [5] and in [6] was under 15% in each case. For the same compound, the inhibition in assay [7], in [8], in [11], in assay [12] and in assay [13] was under 15% each time. The Activity was under 0.1 L/mol/s in assay [9] and under 5% in assay [14].

With `C=CC(=O)NC(CCCC)C(=O)OC` (stereo unspecified), the inhibition in [1], in [2], in assay [3], in [4], in assay [5] and in assay [6] was under 15% throughout. The inhibition in assay [7], in assay [8], in assay [11], in [12] and in assay [13] was under 15% each time. Also, the Activity in assay [9] was under 0.1 L/mol/s; in assay [14], under 5%.

With `O=C(NC1CCCC1)C1CC(Br)=NO1` (stereo unspecified), the inhibition is under 15% in assay [1]; under 15% in assay [2]; under 15% in assay [3]; under 15% in [4]; under 15% in [5]; 15% in assay [6]. The inhibition in assay [7] is 16%; in [8], under 15%; in assay [11], under 15%; in [12] it was under 15%; in assay [13], under 15%. Further, in assay [9], the Activity is under 0.1 L/mol/s. Also, the T1/2 in [10] was over 200 h.

For orientation: inhibition means the share of the control response that was lost under treatment. Broadly, the EC50 is the concentration at which the effect is half-maximal.

Values taken from ChEMBL document CHEMBL3352149, “Promiscuity and selectivity in covalent enzyme inhibition: a systematic study of electrophilic fragments” (J Med Chem, 2014).
